Experimental data as given in ChEMBL document CHEMBL4346701, “Synthesis and biological evaluation of tryptophan-derived rhodanine derivatives as PTP1B inhibitors and anti-bacterial agents” (Eur J Med Chem, 2019).
≈ marks a conversion by molar mass, not a printed value.

Tests used:
[1] = target: T1, Tyrosine-protein phosphatase non-receptor type 1 (Homo sapiens, UniProt P18031); test: Inhibition of human recombinant GST-tagged PTP1B expressed in Escherichia coli BL21 (DE3) using pNPP as substrate measured for 2 mins by colorimetric analysis
T1 sequence (P18031 whole entry): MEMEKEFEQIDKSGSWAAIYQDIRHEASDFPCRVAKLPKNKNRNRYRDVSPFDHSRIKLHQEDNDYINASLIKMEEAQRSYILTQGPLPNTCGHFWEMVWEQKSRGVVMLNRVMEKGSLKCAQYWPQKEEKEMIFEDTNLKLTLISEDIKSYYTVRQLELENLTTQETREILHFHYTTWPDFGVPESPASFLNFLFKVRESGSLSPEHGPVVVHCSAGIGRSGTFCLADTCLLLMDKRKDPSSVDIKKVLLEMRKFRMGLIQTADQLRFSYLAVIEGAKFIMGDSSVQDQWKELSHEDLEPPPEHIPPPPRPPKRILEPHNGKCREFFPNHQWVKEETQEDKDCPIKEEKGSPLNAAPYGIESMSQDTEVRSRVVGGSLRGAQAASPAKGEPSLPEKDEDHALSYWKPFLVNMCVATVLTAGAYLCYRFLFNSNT

[2] = target: T2, Tyrosine-protein phosphatase non-receptor type 2 (Homo sapiens, UniProt P17706); test: Inhibition of human recombinant GST-tagged TCPTP (catalytic domain […] residues) expressed in Escherichia coli BL21 (DE3) using pNPP as substrate measured for 2 mins by colorimetric analysis
T2 sequence (P17706 whole entry): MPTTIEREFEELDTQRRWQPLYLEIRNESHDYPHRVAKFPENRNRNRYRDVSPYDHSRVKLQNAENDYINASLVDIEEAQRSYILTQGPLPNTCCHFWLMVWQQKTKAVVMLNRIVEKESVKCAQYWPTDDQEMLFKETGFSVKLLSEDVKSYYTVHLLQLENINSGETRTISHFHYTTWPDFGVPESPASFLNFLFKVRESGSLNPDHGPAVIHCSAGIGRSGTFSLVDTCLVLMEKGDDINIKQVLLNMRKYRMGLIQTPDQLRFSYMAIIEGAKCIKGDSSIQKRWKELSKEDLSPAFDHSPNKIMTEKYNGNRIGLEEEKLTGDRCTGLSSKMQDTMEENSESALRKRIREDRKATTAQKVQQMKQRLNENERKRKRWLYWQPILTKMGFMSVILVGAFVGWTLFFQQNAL

[3] = target: Tyrosine-protein phosphatase non-receptor type 6 (Homo sapiens, UniProt P29350); test: Inhibition of human recombinant GST-tagged SHP1 (catalytic domain 244 to 570 residues) expressed in Escherichia coli BL21 (DE3) using pNPP as substrate measured for 2 mins by colorimetric analysis
Sequence of Tyrosine-protein phosphatase non-receptor type 6 (P29350 whole entry, the tested form may be a part): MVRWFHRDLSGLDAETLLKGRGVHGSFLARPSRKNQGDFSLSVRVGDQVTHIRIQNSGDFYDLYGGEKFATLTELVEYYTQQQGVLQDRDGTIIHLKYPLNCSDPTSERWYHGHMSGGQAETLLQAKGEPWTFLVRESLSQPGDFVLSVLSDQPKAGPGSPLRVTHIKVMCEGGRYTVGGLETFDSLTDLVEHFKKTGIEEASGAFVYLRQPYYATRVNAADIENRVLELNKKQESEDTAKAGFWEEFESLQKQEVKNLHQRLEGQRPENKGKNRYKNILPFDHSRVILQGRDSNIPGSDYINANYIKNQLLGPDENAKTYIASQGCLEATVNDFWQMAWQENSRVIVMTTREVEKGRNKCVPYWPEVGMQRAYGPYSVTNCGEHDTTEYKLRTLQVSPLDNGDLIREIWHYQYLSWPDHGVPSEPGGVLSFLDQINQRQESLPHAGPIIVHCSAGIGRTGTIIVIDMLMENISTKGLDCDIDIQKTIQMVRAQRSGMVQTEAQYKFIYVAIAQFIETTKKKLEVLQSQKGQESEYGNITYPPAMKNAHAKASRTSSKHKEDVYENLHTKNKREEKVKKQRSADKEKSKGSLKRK
Procedure, shortened: (§1)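 pNPP hydrolysis assay. IC50 was derived by regression analysis and given as mean ± SD of three replications.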

[4] = target: T3, Tyrosine-protein phosphatase non-receptor type 11 (Homo sapiens, UniProt Q06124); test: Inhibition of human recombinant GST-tagged SHP2 (catalytic domain […] residues) expressed in Escherichia coli BL21 (DE3) using pNPP as substrate measured for 2 mins by colorimetric analysis; procedure, shortened: as §1
T3 sequence (Q06124 whole entry): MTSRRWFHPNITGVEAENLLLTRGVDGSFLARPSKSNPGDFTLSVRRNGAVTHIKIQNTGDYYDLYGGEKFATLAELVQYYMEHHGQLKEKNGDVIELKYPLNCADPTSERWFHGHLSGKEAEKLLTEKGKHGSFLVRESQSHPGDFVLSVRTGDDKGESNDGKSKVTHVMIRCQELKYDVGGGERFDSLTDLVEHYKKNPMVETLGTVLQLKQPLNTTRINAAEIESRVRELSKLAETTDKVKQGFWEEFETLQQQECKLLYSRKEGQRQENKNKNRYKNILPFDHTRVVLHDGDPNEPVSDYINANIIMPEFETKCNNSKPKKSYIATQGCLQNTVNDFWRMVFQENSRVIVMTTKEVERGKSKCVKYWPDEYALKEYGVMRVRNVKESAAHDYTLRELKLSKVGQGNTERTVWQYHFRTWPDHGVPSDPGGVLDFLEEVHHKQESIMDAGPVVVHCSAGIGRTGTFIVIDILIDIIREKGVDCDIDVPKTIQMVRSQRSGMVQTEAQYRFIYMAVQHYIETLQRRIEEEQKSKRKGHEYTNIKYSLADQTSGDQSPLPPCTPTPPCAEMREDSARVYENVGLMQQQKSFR

[5] = system: Staphylococcus aureus; test: Antibacterial activity against Staphylococcus aureus RN4220 assessed as reduction in bacterial cell growth incubated for 24 hrs by ELISA; format: functional; conditions: RN4220, 24 h
Procedure, shortened: (§2)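 MICs determined by serial dilution in 96-well microtiter plates. The strain panel included Gram-positive S. aureus strains and multidrug-resistant clinical isolates. Gatifloxacin, moxifloxacin, norfloxacin and oxacillin served as antibacterial positive controls.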

[6] = system: Staphylococcus aureus; test: Antibacterial activity against Staphylococcus aureus KCTC209 assessed as reduction in bacterial cell growth incubated for 24 hrs by ELISA; format: functional; conditions: KCTC209, 24 h; procedure, shortened: as §2
[7] = system: Escherichia coli; test: Antibacterial activity against Escherichia coli 1924 assessed as reduction in bacterial cell growth incubated for 24 hrs by ELISA; format: functional; conditions: Escherichia coli, 1924, 24 h
Procedure, shortened: (§3)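 MIC determined by serial dilution in 96-well microtiter plates. Strains used were E. coli 1924 and P. aeruginosa 2742 (Gram-negative), S. mutans 3289 (Gram-positive) and the fungus C. albicans 7535. Gatifloxacin, moxifloxacin, norfloxacin and oxacillin served as antibacterial reference agents, and fluconazole as the antifungal reference.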

[8] = system: Pseudomonas aeruginosa; test: Antibacterial activity against Pseudomonas aeruginosa 2742 assessed as reduction in bacterial cell growth incubated for 24 hrs by ELISA; format: functional; conditions: Pseudomonas aeruginosa, 2742, 24 h; procedure, shortened: as §3
[9] = system: Candida albicans; test: Antifungal activity against Candida albicans 7535 assessed as reduction in bacterial cell growth incubated for 24 hrs by ELISA; format: functional; conditions: Candida albicans, 7535, 24 h; procedure, shortened: as §3
[10] = system: Staphylococcus aureus; test: Antibacterial activity against Methicillin-resistant Staphylococcus aureus CCARM 3167 assessed as reduction in bacterial cell growth incubated for 24 hrs by ELISA; format: functional; conditions: CCARM 3167, 24 h; procedure, shortened: as §2
[11] = system: Staphylococcus aureus; test: Antibacterial activity against Methicillin-resistant Staphylococcus aureus CCARM 3506 assessed as reduction in bacterial cell growth incubated for 24 hrs by ELISA; format: functional; conditions: CCARM 3506, 24 h; procedure, shortened: as §2
[12] = system: Staphylococcus aureus; test: Antibacterial activity against Quinolone-resistant Staphylococcus aureus CCARM 3505 assessed as reduction in bacterial cell growth incubated for 24 hrs by ELISA; format: functional; conditions: CCARM 3505, 24 h; procedure, shortened: as §2
[13] = system: Staphylococcus aureus; test: Antibacterial activity against Quinolone-resistant Staphylococcus aureus CCARM 3519 assessed as reduction in bacterial cell growth incubated for 24 hrs by ELISA; format: functional; conditions: CCARM 3519, 24 h; procedure, shortened: as §2
[14] = species on record: Homo sapiens; test: Selectivity ratio of IC50 for human recombinant GST-tagged TCPTP to IC50 for human recombinant GST-tagged PTP1B
[15] = species on record: Homo sapiens; test: Selectivity ratio of IC50 for human recombinant GST-tagged SHP1 to IC50 for human recombinant GST-tagged PTP1B
[16] = species on record: Homo sapiens; test: Selectivity ratio of IC50 for human recombinant GST-tagged SHP2 to IC50 for human recombinant GST-tagged PTP1B

Row | Compound | IC50 [1] [µM] | IC50 [2] [µM] | IC50 [3] [µM] | IC50 [4] [µM] | MIC [5] [µg/mL] | MIC [6] [µg/mL] | MIC [7] [µg/mL] | MIC [8] [µg/mL] | MIC [9] [µg/mL] | MIC [10] [µg/mL] | MIC [11] [µg/mL] | MIC [12] [µg/mL] | MIC [13] [µg/mL] | Ratio IC50 [14] | Ratio IC50 [15] | Ratio IC50 [16]
1 | O=C(O)C(Cc1c[nH]c2ccccc12)N1C(=O)/C(=C/c2ccc3cc(OCc4ccc(Cl)cc4Cl)ccc3c2)SC1=S (stereo not drawn) | 0.54 | 1.83 | 2.95 | 6.93 | 2 (≈ 3.16 µM) | 4 (≈ 6.31 µM) | 8 (≈ 12.6 µM) | > 64 | > 64 | 4 (≈ 6.31 µM) | 8 (≈ 12.6 µM) | 4 (≈ 6.31 µM) | 8 (≈ 12.6 µM) | 2 to 3 | 3 to 6 | 9 to 10
2 | Cc1ccc(COc2ccc3cc(/C=C4\SC(=S)N(C(Cc5c[nH]c6ccccc56)C(=O)O)C4=O)ccc3c2)cc1 (stereo not drawn) | 0.64 | 1.69 | 3.99 | 5.81 | 2 (≈ 3.46 µM) | 2 (≈ 3.46 µM) | 2 (≈ 3.46 µM) | > 64 | > 64 | 2 (≈ 3.46 µM) | 8 (≈ 13.8 µM) | 2 (≈ 3.46 µM) | 2 (≈ 3.46 µM) | 2 to 3 | 3 to 6 | 9 to 10
3 | O=C(O)C(Cc1c[nH]c2ccccc12)N1C(=O)/C(=C/c2ccc3cc(OCc4ccc(Br)cc4)ccc3c2)SC1=S (stereo not drawn) | 0.36 | 0.78 | 1.11 | 3.8 | 2 (≈ 3.11 µM) | 2 (≈ 3.11 µM) | 8 (≈ 12.4 µM) | > 64 | > 64 | 4 (≈ 6.22 µM) | 4 (≈ 6.22 µM) | 4 (≈ 6.22 µM) | 4 (≈ 6.22 µM) | 2 to 3 | 3 to 6 | 9 to 10
